From PubChem BioAssay
Most compounds without a hit are left out; they make up all but 1.8% or so of the library.
M4 PAM – human M4 muscarinic receptor positive allosteric modulators, primary screen, CHO-K1 cells, Fluo-8 calcium fluorescence. Muscarinic acetylcholine receptor M4 (Homo sapiens), P08173. 0.4% of 360,000 active. AID 624126, 2012. CHO-K1 hM4/Gqi5, ACh EC20; 0% = ACh EC20, 100% = maximal ACh. activation, % at 3 µM;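 active means activation above its plate's cutoff, the mean activation of sample wells plus 3 SD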
CHRM5 agonist – human M5 muscarinic receptor agonists, primary screen, CHO-K1 cells, Fluo-8 calcium fluorescence. Muscarinic acetylcholine receptor M5 (Homo sapiens), P08912. CHO-K1 hM5 cells; 0% DMSO wells, 100% maximal acetylcholine response. activation, % at 3 µM. 0.19% of 360,000 active. AID 624037, 2012;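 active means activation above the run's mean over test compounds plus 3 SD, cut at about 23% in these data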;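 further: signal is peak over basal fluorescence ratio across the kinetic read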
Target sequence (P08912 whole entry, looked up): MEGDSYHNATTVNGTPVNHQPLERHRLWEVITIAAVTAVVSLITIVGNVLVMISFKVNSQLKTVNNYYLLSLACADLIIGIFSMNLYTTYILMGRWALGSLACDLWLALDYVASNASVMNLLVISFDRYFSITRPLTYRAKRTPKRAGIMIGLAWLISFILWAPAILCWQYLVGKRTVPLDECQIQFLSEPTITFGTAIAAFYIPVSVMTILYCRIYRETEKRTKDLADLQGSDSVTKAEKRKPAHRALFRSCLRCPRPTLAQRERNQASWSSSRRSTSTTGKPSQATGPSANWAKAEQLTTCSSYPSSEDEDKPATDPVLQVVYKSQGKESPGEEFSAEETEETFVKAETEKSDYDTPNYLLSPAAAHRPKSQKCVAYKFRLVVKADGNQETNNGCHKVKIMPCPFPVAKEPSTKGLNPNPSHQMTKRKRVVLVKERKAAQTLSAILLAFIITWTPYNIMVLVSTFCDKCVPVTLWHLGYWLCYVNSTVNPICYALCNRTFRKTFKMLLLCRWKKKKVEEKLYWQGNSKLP
M5 antag – human M5 muscarinic receptor antagonists, primary screen, CHO cells, Fluo-8 calcium fluorescence; Muscarinic acetylcholine receptor M5 (Homo sapiens), P08912; AID 624040, 2012; CHO-hM5 cells, ACh EC80; 0.59% of 360,000 active; inhibition, % at 3 µM;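 active means inhibition above a per-plate cutoff, the mean of that plate's test compounds plus 3 SD, cut at about 27% in these data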;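 further: 0% = acetylcholine EC80 with DMSO and 100% = DMSO without agonist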
M5 PAM – human M5 muscarinic receptor positive allosteric modulators, primary screen, CHO-K1 cells, Fluo-8 calcium fluorescence | 0.3% of 360,000 active | Muscarinic acetylcholine receptor M5 (Homo sapiens), P08912 | activation, % at 3 µM | AID 624038, 2012 | CHO-K1 hM5, ACh EC20 PAM; 0% = ACh EC20, 100% = ACh EC100;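 active means activation above the run cutoff, the mean activation of all test compounds plus 3 SD, cut at about 18% in these data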
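Test system: CHO-K1 hM5 cells / Doses: single-point, 3 µM nominal / Times: Post-acetylcholine fluorescence recording 140 s / Technique: Fluo-8 calcium fluorescence / Measure: Max/basal fluorescence ratio as % of EC20–EC100 ACh window / Benchmarks: low control EC20 acetylcholine (0%), high control EC100 acetylcholine (100%) / Replicates: one well per compound, no replicates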
M4 antag – human M4 muscarinic receptor antagonists, primary screen, CHO cells, Fluo-8 calcium fluorescence; 0.73% of 360,000 active; Muscarinic acetylcholine receptor M4 (Homo sapiens), P08173; CHO-hM4 cells, ACh EC80; inhibition, % at 3 µM;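 active means inhibition above its plate's cutoff, the mean inhibition of sample wells plus 3 SD, cut at about 27% in these data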;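 further: 0% = acetylcholine EC80 with DMSO and 100% = DMSO without agonist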
M4 ag – human M4 muscarinic receptor agonists, primary screen, CHO-K1 cells, Fluo-8 calcium fluorescence; CHO-K1 hM4/Gqi5; vehicle 0%, full acetylcholine response 100%; AID 624127, 2012; activation, % at 3 µM; 0.14% of 360,000 active;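 active means activation above the run mean over all test wells plus 3 SD, cut at about 32% in these data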;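 further: peak over basal fluorescence ratio per well then scaled between controls; 0% = DMSO wells and 100% = acetylcholine at EC100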
Active calls of the source: *.

SMILES	M4 PAM	CHRM5 agonist	M5 antag	M5 PAM	M4 antag	M4 ag
COc1ccc(C(c2nnnn2C(C)(C)C)N2CCN(C/C=C/c3ccccc3)CC2)cc1 (stereo not given)	-9	-8	16	-22	4	1
OCCN1CCN(CCCN2c3ccccc3Sc3ccc(Cl)cc32)CC1	-17	-1	34*	-19	98*	2
CN(NC(=O)C(=O)NCc1ccco1)C(=O)Nc1ccc(Cl)cc1	4	11	37*	-20	8	18
c1ccc(CNc2nc(NCc3cccs3)nc3ccsc23)cc1	-14	14	42*	-22	16	40*
CC(C)c1[nH]nc2c1C1(CCN(Cc3ccccc3)CC1)C(C#N)=C(N)O2	14	-3	2	1	32*	3
O=C(CCC(=O)N1CCN(c2ccc(F)cc2)CC1)c1ccc(Cl)cc1	-5	1	3	-5	-8	7
COc1ccc(CNC(=O)c2sc(=O)n(Cc3ccc(C)cc3)c2C)cc1OC	1	7	4	-7	3	7
COc1cc(C(=O)Nc2scc(-c3ccccc3)c2C(=O)O)cc(OC)c1OC	1	-1	4	1	0	3
OC(COc1ccccc1)CN1CCN(C(c2ccccc2)c2ccccc2)CC1 (stereo not given)	-13	-25	17	-32	17	-1
COc1ccc(C(=O)Nc2cccnc2)cc1S(=O)(=O)N1CCOCC1	4	0	11	20*	-4	1
Cc1ccnc2nc(C(=O)Nc3nccs3)nn12	13	-3	-2	-3	-5	2
CN(C)C(=O)CSc1nnc2sc3ccccc3n12	5	-3	0	3	-5	2
CCCCn1c(N)c(N(CCOC)C(=O)C2CCN(S(=O)(=O)c3ccc(C)cc3)CC2)c(=O)[nH]c1=O	7	-5	1	4	-10	0
CCOC(=O)c1c(S(=O)(=O)NCC(=O)Nc2ccc(F)cc2F)c(C)n(C)c1C	18*	-1	-13	13	-8	0
O=[N+]([O-])c1ccc(N=Nc2c(Cl)cc(O)cc2Cl)cc1	-11	12	30*	-21	11	16
Cc1cnc(NC(=O)c2cncc(Br)c2)s1	20*	-9	-2	2	-5	1
O=C(COC(=O)C1CCC1)Nc1ccc(OC(F)F)cc1	-4	-5	0	1	0	1
COc1ccc2c(c1)Cc1sc(NC(=O)c3ccccc3)nc1-2	18*	5	3	4	-8	5
COc1ccc(C(=Cc2cc(OC)c(OC)cc2[N+](=O)[O-])C(=O)O)cc1	1	3	7	-2	-4	0
Nc1ccc(N2CCCC2)c(S(=O)(=O)Nc2cccc(C(F)(F)F)c2)c1	4	3	12	-4	8	1
Cc1ccc(F)cc1CNC(=O)C1CCC(=O)N(CCc2ccccc2)C1 (stereo not given)	1	-1	8	2	7	1
CC(C)N(CC#CCC(O)(c1ccccc1)c1ccccc1)C(C)C	-27	-7	9	-18	22	2
CON(c1nc(Cl)nc(N(C)C)n1)S(=O)(=O)c1ccc(C)cc1	5	-7	6	0	7	-1
C=C(C)COc1ccc(-c2[nH]ncc2Oc2ccc(OC)cc2)c(O)c1	-32	-4	7	-6	41*	-1
CCC1CCCCN1S(=O)(=O)c1ccc(S(=O)(=O)N(Cc2ccccn2)CC2CCCO2)cc1 (stereo not given)	-16	-3	4	-5	6	6
SMILES	M4 PAM	CHRM5 agonist	M5 antag	M5 PAM	M4 antag	M4 ag
CC(=O)c1ccc(N2CCN(C(=S)Nc3ccc(Oc4ccccc4)cc3)CC2)cc1	-21	2	35*	-31	19	13
Cc1c(CC(=O)O)c(=O)oc2c(C)c3occ(-c4ccccc4)c3cc12	-16	-6	13	-1	46*	-1
C=C[C@@H]1c2cc(C)ccc2N(S(=O)(=O)c2ccc(C)cc2)[C@H](c2ccccc2)C1(C#N)C#N	10	3	-19	19*	0	0
COC(=O)c1sccc1S(=O)(=O)Nc1ccc(C(O)(C(F)(F)F)C(F)(F)F)cc1	-17	69*	27	-20	63*	133*
Clc1cccc(Cc2c(-c3ccccc3)nc3ccc(Cl)cn23)c1	1	-2	8	4	5	0
Brc1ccc(C2=CC(c3cccs3)n3ncnc3N2)cc1 (stereo not given)	-29	27*	14	-21	4	37*
NC(Cc1ccc(C(F)(F)F)cc1)c1csc(Nc2cc(NCc3ccco3)ncn2)n1 (stereo not given)	8	4	4	3	2	8
CC[N+](C)(C)CC/C=C1/c2ccccc2Sc2ccc(Cl)cc21	-17	-20	99*	-35	96*	1
CCn1nc(C(=O)OCC(=O)c2ccc(F)cc2)c2ccccc2c1=O	28*	-5	-7	-4	-8	7
COc1cc(C(=O)N/C(=C\c2cn(C)c3ccccc23)C(=O)NCCCn2ccnc2)cc(OC)c1OC	3	-4	9	-2	2	1
O=C(CN1CCN(c2ccccc2)CC1)Nc1ccncc1	-4	3	5	1	-10	3
CCN(C(=O)COC(=O)Cc1c[nH]c2ccccc12)C1CCS(=O)(=O)C1 (stereo not given)	19*	-3	-15	15	-19	1
N#C/C(=N\Nc1ccc(S(=O)(=O)N2CCCCCC2)cc1)C(N)=S	-7	4	30*	-17	-5	12
O=C(O)Cn1c(=O)cnc2ccccc21	6	-3	11	0	27*	2
